Source: PubChem (Broad Institute)
PGC1a acetyl up: raises PGC1a acetylation signal in U2OS cells. actives 0.21% (n = 350,000). U2OS PGC1a acetylation AlphaScreen, overnight. activation, % at 15.6 µM;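 active = every replicate reaching activation of at least 50%, whatever the mean replicate activation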;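 also: hits raise the AlphaScreen acetylation signal above neutral controls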
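Test system: U2OS cells expressing flag-PGC1a plus GCN5; Amount: 7000 U2OS cells per well; Compound: single test concentration per compound; Incubation: compound overnight at 37 °C, each detection step 1 h RT; Signal: AlphaScreen lysate read.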
Hits are given with their value; - = inactive. These entries were drawn from the full list.

SMILES | PGC1a acetyl up
COCCNC(=O)/C(C#N)=C/C=C/c1ccccc1[N+](=O)[O-] | 104.1
CCCc1cc(=O)oc2cc(C)cc(O)c12 | -
CC(C)(C)c1ccc(-n2nc(C#N)c(Cl)cc2=O)cc1 | -
O=C(COC(=O)C1CC2CCCC(C1)C2=O)Nc1ccc(F)c(Cl)c1 (stereo unspecified) | -
C/C(CC(=O)Nc1ccccc1Br)=N\NC(=O)C(=O)N1CCCC1 | -
CC(NS(=O)(=O)c1ccccc1Cl)C1CC2CCC1C2 (stereo unspecified) | 102.1
CC(C)NC(=S)N=Nc1c(O)[nH]c2ccc(C(C)C)cc12 | -
COC1(C)CN(Cc2ccccc2Br)[C@H](/C=C/c2ccccc2)[C@H](Cc2ccccc2)O1 (stereo partly specified) | -
COc1cc(C2C(C#N)=C(N)Oc3c2oc(CO)cc3=O)cc(OC)c1OC (stereo unspecified) | 102
Cc1noc(C)c1NC(=O)N(C)C[C@@H]1Oc2c(NS(=O)(=O)c3cn(C)cn3)cccc2C(=O)N([C@@H](C)CO)C[C@@H]1C | -
CN1CCN2c3ncccc3Cc3ccccc3[C@@H]2C1 | -
Cc1ccc(S(=O)(=O)N(C)C[C@H]2Oc3cc(C#Cc4ccncc4)ccc3S(=O)(=O)N([C@H](C)CO)C[C@H]2C)cc1 | -
CC(=O)c1cccc(-c2ccnc3c2CC(C(=O)Nc2ccc4c(c2)OCO4)O3)c1 (stereo unspecified) | 58
O=C(Nc1ccc(F)cc1)N1CC(=O)N2[C@@H](CO)[C@H](c3ccc(Br)cc3)[C@@H]2C1 | -
COc1ccccc1Nc1nc(NCCC(C)C)nc(N)c1[N+](=O)[O-] | -
OCCNc1nc(N2CCCCC2)nc2ccccc12 | -
COC(=O)c1ccc(OC)c(OC2CCCC2)c1 | -
CC(=O)Cc1nsc(NC(=O)c2cccc(F)c2)n1 | -
Clc1ccc(Oc2cccc(/C=N/n3cnnc3)c2)cc1 | -
COc1ccc(CCCNC(=O)C2(C)Cc3c(-c4ccc5c(c4)OCO5)ccnc3O2)cc1 (stereo unspecified) | 54
COc1ccc(-c2cc(-c3ccccc3)c(C#N)c(S(C)=O)n2)cc1 (stereo unspecified) | -
C[C@@H]1CN([C@@H](C)CO)S(=O)(=O)c2ccc(-c3ccccc3)cc2O[C@@H]1CN(C)C(=O)c1ccccc1F | -
CC(=O)c1cccc(NC(=S)NC(=O)c2ccc(Br)cc2)c1 | -
C=CC(=O)N1C/C(=C/c2ccccc2)C(=O)/C(=C\c2ccccc2)C1 | -
CCOc1cc(CNC2CCCC2)cc(Cl)c1OCc1ccc(F)cc1 | -
SMILES | PGC1a acetyl up
Cc1c(Cl)c([N+](=O)[O-])nn1CC(=O)NCc1cccnc1 | -
O=C(Cc1ccccn1)NCC[C@@H]1CC[C@@H](NC(=O)Nc2ccc(C(F)(F)F)cc2)[C@@H](CO)O1 | -
O=C(NC(=S)Nc1ccc(CN2CCCCC2)cc1)c1cc2ccccc2o1 | -
CCOC(=O)N1CCN(C(=O)c2cc(Cl)c(Cl)cc2C(=O)O)CC1 | -
CC(=O)c1ccc(Nc2cc(C)nc3ccc(C)cc23)cc1 | -
CN(C)CCOc1ccc(/C(=C(/CCCl)c2ccccc2)c2ccccc2)cc1 | 108.8
C=C1C(=O)C23CCC4C(C)(C(=O)OC)CCCC4(C)C2CCC1(O)C3 (stereo unspecified) | -
CCN(CC)CCOc1ccc(/C(=C(\Cl)c2ccccc2)c2ccccc2)cc1 | 80
CO[C@H]1CN(C)C(=O)c2cc(NS(=O)(=O)c3cn(C)cn3)ccc2OC[C@@H](C)NC[C@H]1C | -
COc1ccc(NC(=O)C(Cl)=C(Cl)Cl)cn1 | 101.0
Cc1ccc2nc(SCC(=O)Nc3ccc(F)cc3)nc(=O)n2c1 | -
COc1ccc(-c2cc(C(=O)O)[nH]n2)cc1OC | -
OC[C@@H]1[C@H](c2ccc(/C=C/c3ccccc3)cc2)[C@H]2CN(CCC(F)(F)F)CCCCN12 | 67
O=C(Nc1ccc(CN2CCOCC2)cc1)c1ccc(F)cc1 | -
CC(=O)Nc1cccc(-c2ccnc3c2CC(C)(C(=O)Nc2ccc(C(C)C)cc2)O3)c1 (stereo unspecified) | 70
CCN(CC)Cc1c(O)ccc2c([N+](=O)[O-])c(C)n(-c3ccc(OC)cc3)c12 | -
Cc1ccccc1OCC(=O)N/N=C/c1cc2ccccc2nc1Cl | 59.3
Cc1cc(C)nc(N2CCC(C(=O)NCc3ccco3)CC2)n1 | -
Cn1cc(C(=O)N/N=C/C(Br)=C\c2ccccc2)ccc1=O | 128
O=C(Nc1ccc(C(F)(F)F)cc1)N1C[C@@H]2N[C@H](C1)C2c1ccc(-c2cccc(F)c2)cc1 (stereo partly specified) | -
COc1cccc(-n2c(Cc3cc(=O)[nH]c(=O)[nH]3)nnc2SCc2cccc(C(F)(F)F)c2)c1 | -
O=C(Nc1cccc(C(F)(F)F)c1)c1sc(Cl)nc1C(F)(F)F | 121
C/C(=N/NC(=O)CNC(=O)c1cccnc1)c1ccc([N+](=O)[O-])cc1 | -
CC/C(CC(C)(C)c1ccccc1)=N\O | 56
O=C(COn1nnc2ccc(Cl)cc21)NC12CC3CC(CC(C3)C1)C2 | -
SMILES | PGC1a acetyl up
CN(C)C(=O)c1ccc(-c2ccc([C@H]3[C@H]4CN(C(=O)CC5CC5)CC(=O)N4[C@H]3CO)cc2)cc1 | -
Cc1ccc(CNC(=O)CCS(=O)(=O)c2cc3c(cc2Cl)NC(=O)CO3)cc1 | -
N#Cc1sc2nccc(Nc3ccccc3)c2c1N | -
O=C(c1cc([N+](=O)[O-])ccc1N1CCCC1)N1CCCC1 | -
c1nc(NC2CCCCCC2)c2[nH]cnc2n1 | -
COc1ccccc1CN1C[C@@H]2N[C@H](C1)C2c1ccc(-c2ccccc2OC)cc1 (stereo partly specified) | 70
CN(C)C(=O)c1ccc(-c2ccc([C@@H]3[C@H]4CN(C(=O)CC5CC5)CC(=O)N4[C@H]3CO)cc2)cc1 | -
O=C(CCl)Nc1cc(SCC(O)CO)cc([N+](=O)[O-])c1 (stereo unspecified) | -
C[C@H]1CN([C@@H](C)CO)S(=O)(=O)c2ccc(Br)cc2O[C@@H]1CN(C)S(=O)(=O)c1ccccc1F | 64
O=P(CCCCCCCCCP(=O)(c1ccccc1)c1ccccc1)(c1ccccc1)c1ccccc1 | -
CSCC[C@H](NC(=O)c1ccc(Br)o1)c1nnc2ccccn12 | -
Cc1cc(C)cc(C(=O)Nc2ccc3[nH]c(=O)[nH]c3c2)c1 | -
Cc1ccc(CNC(=O)c2ccc(CS(=O)(=O)c3ccccc3)o2)cc1 | -
Nc1nc(SCC(=O)Nc2ccccc2Sc2ccc(Cl)cc2)n[nH]1 | 89
COc1ccc2c(-c3ccccc3)cc(=O)[nH]c2c1 | -
CCOCCn1c(N2CCN(c3ccccc3)CC2)nc2c1c(=O)n(C)c(=O)n2C | 54
CCN1/C(=C/c2ccc3cccc(C)c3[n+]2CC)Sc2ccccc21 | 185
O=[N+]([O-])c1ccc(N=Nc2c(Cl)cc(O)cc2Cl)cc1 | 53
C/C=C/c1ccc2c(c1)O[C@H](CN(C)C(=O)C1CC1)[C@H](C)CN([C@@H](C)CO)S2(=O)=O | -
Cc1cc(S(=O)(=O)NC(C)C)ccc1OCC(=O)Nc1ccc2c(c1)OCCO2 | -
Cc1ccc(NC(=O)c2ccccc2)cc1-n1cnnn1 | -
Cc1cc(C)cc(NC(=O)c2ccc([N+](=O)[O-])o2)c1 | 246.5
Cc1cc(C)cc(OC(=O)CS(=O)c2ccc(C(F)(F)F)cc2[N+](=O)[O-])c1 (stereo unspecified) | 63.9
COc1nc(OCCNS(=O)(=O)c2ccc(C)cc2)nc(N(C)C)n1 | -
COc1ccc(C[C@@H]2OC3(C=CC(=O)C=C3)O[C@H]2Cc2ccc(OC)cc2)cc1 | -
OC(COc1ccc(CNCCc2ccc(C(F)(F)F)cc2)cc1)CN1CCCCC1 (stereo unspecified) | 54
